# Active and inactive are the calls of the source. The rule behind the calls is not given here.
# Experiments:
# [1] = molecular target: Ephrin type-A receptor 2 (Homo sapiens) (UniProt P29317); assay: Inhibition of recombinant human EPhA2 (596 to 900 residues) at 1 uM using poly(Glu, Tyr) 4:1as substrate incubated for 40 mins in presence of [gamma-33P]-ATP by scintillation counting method relative to control
# Homo sapiens = organism: Homo sapiens; assay: Inhibition of recombinant human full length PI3K p110alpha/p65alpha (1 to 571 residues) at 1 uM using phosphatidylinositol 4,5-bisphosphate as substrate incubated for 40 mins in presence of [gamma-33P]-ATP by scintillation counting method relative to control
# [2] = molecular target: Dual specificity mitogen-activated protein kinase kinase 2 (Homo sapiens) (UniProt P36507); assay: Inhibition of recombinant human full length MEK2 at 1 uM using MBP as substrate incubated for 40 mins in presence of [gamma-33P]-ATP by scintillation counting method relative to control
# [3] = molecular target: CDK6/cyclin D3 (Homo sapiens) (UniProt P30281+Q00534); assay: Inhibition of recombinant human full length CDK6/cyclinD3 at 1 uM using histone H1 as substrate incubated for 40 mins in presence of [gamma-33P]-ATP by scintillation counting method relative to control; type: protein-complex assay
# [4] = molecular target: Eukaryotic translation initiation factor 2-alpha kinase 3 (Homo sapiens) (UniProt Q9NZJ5); assay: Inhibition of recombinant human PEK (536 to end residues) at 1 uM using RSRSRSRSRSRSRSR as substrate incubated for 40 mins in presence of [gamma-33P]-ATP by scintillation counting method relative to control
# [5] = molecular target: ALK tyrosine kinase receptor (Homo sapiens) (UniProt Q9UM73); assay: Inhibition of recombinant human ALK (1058 to end residues) at 1 uM using KKKSPGEYVNIEF as substrate incubated for 40 mins in presence of [gamma-33P]-ATP by scintillation counting method relative to control
# Procedure, shortened: (§1)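 Kinase panel profiling at 1 μM performed by Eurofins KinaseProfiler; percent inhibition reported as mean of two independent experiments.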
# [6] = Toxicity in BALB/c mouse assessed as effect on blood parameter by measuring RBC content at 40 mg/kg, po administered once two days for 4 times by hematology analyzer; details: in vivo
# [7] = Tmax in Sprague-Dawley rat at 10 mg/kg, po by HPLC-MS analysis; type: ADME, organism-based; details: in vivo
# [8] = molecular target: Protein kinase C beta type (Homo sapiens) (UniProt P05771); assay: Inhibition of recombinant human PKCbeta2 (2 to end residues) at 1 uM using histone H1 as substrate incubated for 40 mins in presence of [gamma-33P]-ATP by scintillation counting method relative to control
# [9] = molecular target: Calcium/calmodulin-dependent protein kinase type 1 (Homo sapiens) (UniProt Q14012); assay: Inhibition of recombinant human CAMKIalpha (2 to end residues) at 1 uM using […] as substrate incubated for 40 mins in presence of [gamma-33P]-ATP by scintillation counting method relative to control
# Procedure, shortened: (§2)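 Tested at a single 1 uM in an outsourced commercial kinase-profiling panel, read as percent inhibition. Each value is the mean of two independent experiments.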
# T47D = assay: Induction of apoptosis in human T47D cells assessed as decrease in Ki67 expression at 20 to 40 nM incubated for 48 hrs by Western blot analysis; type: functional, cell-based
# Procedure, shortened: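 Cancer cells were exposed to graded concentrations for 48 h, washed three times in PBS and lysed in RIPA buffer. Immunoblots were probed with anti-Rb, anti-phospho-Rb, anti-Ki67 and anti-Bcl-2, each at 1:1000. β-actin served as loading control.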
# [10] = molecular target: Myosin light chain kinase 2, skeletal/cardiac muscle (Homo sapiens) (UniProt Q9H1R3); assay: Inhibition of recombinant human full length MYLK2 at 1 uM using KKLNRTLSFAEPG as substrate incubated for 40 mins in presence of [gamma-33P]-ATP by scintillation counting method relative to control
# [11] = molecular target: Serine/threonine-protein kinase mTOR (Homo sapiens) (UniProt P42345); assay: Inhibition of recombinant human full length mTOR at 1 uM using as peptide substrate incubated for 40 mins in presence of [gamma-33P]-ATP by scintillation counting method relative to control
# Procedure, shortened: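 Single-point inhibition at 1 uM measured in a commercial kinase profiling panel (KinaseProfiler); each value is the mean of two independent experiments.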
# [12] = test system: Serine/threonine-protein kinase B-raf (Homo sapiens), P15056 [V600E]; assay: Inhibition of recombinant human BRAF V599E mutant (416 to end residues) at 1 uM using myelin as substrate incubated for 40 mins in presence of [gamma-33P]-ATP by scintillation counting method relative to control; procedure, shortened: as §1
# [13] = molecular target: Maternal embryonic leucine zipper kinase (Homo sapiens) (UniProt Q14680); assay: Inhibition of recombinant human MELK (1 to 340 end residues) at 1 uM using KKLNRTLSFAEPG as substrate incubated for 40 mins in presence of [gamma-33P]-ATP by scintillation counting method relative to control
# [14] = AUC (0 to infinity) in Sprague-Dawley rat at 10 mg/kg, po by HPLC-MS analysis; type: ADME, organism-based; design: dose 10 mg/kg, time infinity, route oral; details: in vivo
# Procedure, shortened: (§3)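 Rats fitted with jugular vein catheters for serial blood sampling. Compound dissolved in saline with 5% (v/v) DMSO and given as a single 10 mg/kg dose iv or po after an overnight fast, n = 5 per group. Plasma isolated at once and measured by HPLC with tandem MS detection. Parameters derived by noncompartmental fitting.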
# [15] = molecular target: Protein kinase C epsilon type (Homo sapiens) (UniProt Q02156); assay: Inhibition of recombinant human PKCepsilon (2 to end residues) at 1 uM using ERMRPRKRQGSVRRRV as substrate incubated for 40 mins in presence of [gamma-33P]-ATP by scintillation counting method relative to control
# [16] = molecular target: eIF-2-alpha kinase GCN2 (Homo sapiens) (UniProt Q9P2K8); assay: Inhibition of recombinant full length human GCN2 at 1 uM using RSRSRSRSRSRSRSR as substrate incubated for 40 mins in presence of [gamma-33P]-ATP by scintillation counting method relative to control; procedure, shortened: as §2
# [17] = molecular target: Bone morphogenetic protein receptor type-1B (Homo sapiens) (UniProt O00238); assay: Inhibition of recombinant human ALK6 (148 to end residues) at 1 uM using casein as substrate incubated for 40 mins in presence of [gamma-33P]-ATP by scintillation counting method relative to control; procedure, shortened: as §1
# [18] = molecular target: Ephrin type-A receptor 8 (Homo sapiens) (UniProt P29322); assay: Inhibition of recombinant human EPhA8 (615 to 911 residues) at 1 uM using KTFCGTPEYLAPEVRREPRILSEEEQEMFRDFDYIADWC as substrate incubated for 40 mins in presence of [gamma-33P]-ATP by scintillation counting method relative to control
# [19] = AUC (0 to t) in Sprague-Dawley rat at 10 mg/kg, po by HPLC-MS analysis; type: ADME, organism-based; details: in vivo; procedure, shortened: as §3
# MDA-MB-231 = assay: Inhibition of colony formation in human MDA-MB-231 cells at 40 nM incubated for 5 days by crystal violet staining based light microscopy; type: functional, cell-based
# Procedure, shortened: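 4 × 10^3 cells per well were cultured with graded concentrations for 5 days. Cells were then fixed with 20% methanol, stained with 0.5% crystal violet and photographed by light microscopy.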
# Sequence of Ephrin type-A receptor 2 (Homo sapiens) (P29317 whole entry, the tested form may be a part): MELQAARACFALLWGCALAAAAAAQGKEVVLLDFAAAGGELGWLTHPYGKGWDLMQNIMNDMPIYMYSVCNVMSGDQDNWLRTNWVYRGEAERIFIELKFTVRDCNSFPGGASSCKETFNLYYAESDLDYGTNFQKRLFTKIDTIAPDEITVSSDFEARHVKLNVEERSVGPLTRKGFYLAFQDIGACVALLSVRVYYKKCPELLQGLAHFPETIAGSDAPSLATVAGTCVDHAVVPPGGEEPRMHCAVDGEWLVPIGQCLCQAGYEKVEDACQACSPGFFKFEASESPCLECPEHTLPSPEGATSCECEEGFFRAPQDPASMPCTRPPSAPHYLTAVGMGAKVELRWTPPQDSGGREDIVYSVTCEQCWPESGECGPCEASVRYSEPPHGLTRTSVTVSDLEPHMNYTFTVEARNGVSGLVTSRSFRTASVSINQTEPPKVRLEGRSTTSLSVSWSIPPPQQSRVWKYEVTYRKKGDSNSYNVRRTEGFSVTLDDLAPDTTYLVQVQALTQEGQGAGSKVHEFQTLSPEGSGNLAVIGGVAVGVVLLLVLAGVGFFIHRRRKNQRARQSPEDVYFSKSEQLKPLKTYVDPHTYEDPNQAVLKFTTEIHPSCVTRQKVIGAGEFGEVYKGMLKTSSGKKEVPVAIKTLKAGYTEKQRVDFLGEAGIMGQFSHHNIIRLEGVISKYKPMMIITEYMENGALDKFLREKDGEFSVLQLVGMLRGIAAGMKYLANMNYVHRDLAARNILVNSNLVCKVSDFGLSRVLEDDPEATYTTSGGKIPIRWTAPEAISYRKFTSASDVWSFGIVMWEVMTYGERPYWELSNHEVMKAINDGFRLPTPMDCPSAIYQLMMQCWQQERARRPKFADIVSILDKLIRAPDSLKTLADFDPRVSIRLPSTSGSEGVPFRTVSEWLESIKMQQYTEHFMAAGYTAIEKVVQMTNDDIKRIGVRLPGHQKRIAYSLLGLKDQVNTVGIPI
# Sequence of Ephrin type-A receptor 8 (Homo sapiens) (P29322 whole entry, the tested form may be a part): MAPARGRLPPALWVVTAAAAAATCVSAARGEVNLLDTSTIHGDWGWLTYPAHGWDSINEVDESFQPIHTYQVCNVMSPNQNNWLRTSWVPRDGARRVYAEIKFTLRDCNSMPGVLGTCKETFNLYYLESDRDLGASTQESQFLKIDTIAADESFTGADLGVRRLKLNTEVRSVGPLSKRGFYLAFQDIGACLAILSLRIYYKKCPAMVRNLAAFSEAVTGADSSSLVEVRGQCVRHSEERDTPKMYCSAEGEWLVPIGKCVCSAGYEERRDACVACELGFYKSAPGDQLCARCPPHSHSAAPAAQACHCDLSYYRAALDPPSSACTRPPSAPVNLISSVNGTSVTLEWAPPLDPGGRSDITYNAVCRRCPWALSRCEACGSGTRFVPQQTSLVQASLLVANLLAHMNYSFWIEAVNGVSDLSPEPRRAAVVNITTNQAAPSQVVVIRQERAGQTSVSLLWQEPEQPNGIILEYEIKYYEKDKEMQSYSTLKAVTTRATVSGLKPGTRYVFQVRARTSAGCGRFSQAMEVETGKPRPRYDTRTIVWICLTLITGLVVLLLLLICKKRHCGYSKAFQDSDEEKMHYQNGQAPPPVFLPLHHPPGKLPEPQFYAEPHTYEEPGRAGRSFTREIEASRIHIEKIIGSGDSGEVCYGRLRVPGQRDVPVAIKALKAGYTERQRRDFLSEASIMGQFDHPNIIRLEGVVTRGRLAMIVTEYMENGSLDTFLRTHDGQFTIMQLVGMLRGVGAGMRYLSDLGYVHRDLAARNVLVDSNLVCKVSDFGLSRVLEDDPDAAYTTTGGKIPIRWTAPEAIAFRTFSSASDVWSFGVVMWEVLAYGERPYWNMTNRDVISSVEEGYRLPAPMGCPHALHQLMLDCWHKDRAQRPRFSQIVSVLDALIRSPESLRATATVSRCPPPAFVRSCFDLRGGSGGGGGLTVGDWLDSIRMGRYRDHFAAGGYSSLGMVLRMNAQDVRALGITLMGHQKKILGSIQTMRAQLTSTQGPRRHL
# Sequence of Myosin light chain kinase 2, skeletal/cardiac muscle (Homo sapiens) (Q9H1R3 whole entry): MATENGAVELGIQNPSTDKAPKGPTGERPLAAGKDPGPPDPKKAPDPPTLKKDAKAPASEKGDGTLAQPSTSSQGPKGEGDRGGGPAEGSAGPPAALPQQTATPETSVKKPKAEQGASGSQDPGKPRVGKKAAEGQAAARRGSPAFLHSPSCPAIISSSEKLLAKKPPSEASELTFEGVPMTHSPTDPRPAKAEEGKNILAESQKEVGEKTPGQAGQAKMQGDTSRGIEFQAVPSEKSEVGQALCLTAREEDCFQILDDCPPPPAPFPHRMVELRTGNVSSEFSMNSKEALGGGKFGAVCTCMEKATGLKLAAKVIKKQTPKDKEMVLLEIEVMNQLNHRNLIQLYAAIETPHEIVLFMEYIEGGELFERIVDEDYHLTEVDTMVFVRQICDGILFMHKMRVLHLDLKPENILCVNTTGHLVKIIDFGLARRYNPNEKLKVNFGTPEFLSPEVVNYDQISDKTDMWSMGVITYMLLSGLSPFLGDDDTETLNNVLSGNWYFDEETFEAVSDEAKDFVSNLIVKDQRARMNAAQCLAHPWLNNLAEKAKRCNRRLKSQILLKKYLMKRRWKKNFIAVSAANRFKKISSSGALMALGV
# Sequence of Eukaryotic translation initiation factor 2-alpha kinase 3 (Homo sapiens) (Q9NZJ5 whole entry): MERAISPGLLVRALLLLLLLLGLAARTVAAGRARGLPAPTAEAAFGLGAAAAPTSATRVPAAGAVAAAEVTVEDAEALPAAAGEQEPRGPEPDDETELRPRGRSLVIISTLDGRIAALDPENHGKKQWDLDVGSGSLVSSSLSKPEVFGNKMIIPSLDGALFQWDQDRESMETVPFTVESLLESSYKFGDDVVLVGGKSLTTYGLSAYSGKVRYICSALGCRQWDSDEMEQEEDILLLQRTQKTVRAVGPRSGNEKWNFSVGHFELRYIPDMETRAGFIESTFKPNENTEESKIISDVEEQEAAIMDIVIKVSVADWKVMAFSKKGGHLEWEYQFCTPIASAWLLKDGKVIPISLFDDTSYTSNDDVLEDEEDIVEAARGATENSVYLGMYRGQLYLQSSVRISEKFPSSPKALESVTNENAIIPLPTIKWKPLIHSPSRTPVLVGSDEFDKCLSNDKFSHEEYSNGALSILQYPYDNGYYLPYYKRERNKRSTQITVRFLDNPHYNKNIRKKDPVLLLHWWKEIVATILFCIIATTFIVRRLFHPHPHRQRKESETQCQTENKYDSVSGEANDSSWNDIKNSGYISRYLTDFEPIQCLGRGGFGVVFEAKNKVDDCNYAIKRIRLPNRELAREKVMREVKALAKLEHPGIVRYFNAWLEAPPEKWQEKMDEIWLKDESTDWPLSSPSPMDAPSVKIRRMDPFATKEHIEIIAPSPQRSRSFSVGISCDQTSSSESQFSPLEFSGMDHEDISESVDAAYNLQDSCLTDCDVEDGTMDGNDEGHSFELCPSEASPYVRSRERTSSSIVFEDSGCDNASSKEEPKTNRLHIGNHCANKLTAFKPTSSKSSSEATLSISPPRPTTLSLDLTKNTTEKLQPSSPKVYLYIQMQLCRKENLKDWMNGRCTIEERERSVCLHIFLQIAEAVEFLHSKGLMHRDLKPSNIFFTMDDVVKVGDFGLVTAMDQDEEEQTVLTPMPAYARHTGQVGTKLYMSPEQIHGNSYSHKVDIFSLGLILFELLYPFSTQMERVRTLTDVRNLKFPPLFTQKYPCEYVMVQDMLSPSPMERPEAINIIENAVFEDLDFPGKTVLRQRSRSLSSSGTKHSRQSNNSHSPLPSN
# Sequence of Serine/threonine-protein kinase B-raf (Homo sapiens), P15056 [V600E] (P15056 whole entry V600E): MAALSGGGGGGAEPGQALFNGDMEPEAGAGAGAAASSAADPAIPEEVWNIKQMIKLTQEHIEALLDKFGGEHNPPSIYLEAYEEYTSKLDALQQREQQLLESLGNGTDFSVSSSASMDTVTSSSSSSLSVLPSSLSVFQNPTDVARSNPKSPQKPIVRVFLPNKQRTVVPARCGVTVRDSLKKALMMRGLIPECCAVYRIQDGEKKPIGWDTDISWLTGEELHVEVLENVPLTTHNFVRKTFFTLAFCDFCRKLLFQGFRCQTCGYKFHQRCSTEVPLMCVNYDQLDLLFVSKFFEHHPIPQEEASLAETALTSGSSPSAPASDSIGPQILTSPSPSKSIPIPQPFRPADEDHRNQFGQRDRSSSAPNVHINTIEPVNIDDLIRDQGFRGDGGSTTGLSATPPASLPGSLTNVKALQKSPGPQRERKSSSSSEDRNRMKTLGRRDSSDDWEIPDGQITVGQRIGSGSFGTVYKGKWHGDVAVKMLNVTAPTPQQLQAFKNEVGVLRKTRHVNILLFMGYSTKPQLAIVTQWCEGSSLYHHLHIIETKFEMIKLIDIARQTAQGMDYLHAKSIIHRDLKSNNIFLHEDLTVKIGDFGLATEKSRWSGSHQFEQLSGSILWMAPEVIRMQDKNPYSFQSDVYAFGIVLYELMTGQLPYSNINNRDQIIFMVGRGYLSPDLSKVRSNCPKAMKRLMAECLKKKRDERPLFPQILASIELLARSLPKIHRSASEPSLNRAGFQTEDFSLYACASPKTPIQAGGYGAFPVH
# Sequence of Calcium/calmodulin-dependent protein kinase type 1 (Homo sapiens) (Q14012 whole entry, looked up): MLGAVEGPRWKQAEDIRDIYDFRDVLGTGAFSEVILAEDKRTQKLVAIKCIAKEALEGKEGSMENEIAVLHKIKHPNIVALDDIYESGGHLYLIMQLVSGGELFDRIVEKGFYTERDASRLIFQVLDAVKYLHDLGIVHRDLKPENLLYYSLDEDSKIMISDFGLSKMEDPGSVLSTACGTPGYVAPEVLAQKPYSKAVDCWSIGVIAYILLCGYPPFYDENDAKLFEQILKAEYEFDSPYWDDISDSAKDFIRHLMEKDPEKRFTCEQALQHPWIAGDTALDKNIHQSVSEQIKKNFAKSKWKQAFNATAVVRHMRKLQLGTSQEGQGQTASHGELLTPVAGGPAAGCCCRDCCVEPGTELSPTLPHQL
smiles,measurement,setting,value
Cc1ccc(NC(=O)C2(C(=O)Nc3ccc(Nc4ncc(F)c(-c5cc(F)c6nc(C)n(C(C)C)c6c5)n4)cc3)CC2)cc1,inhibition,[1],61%
same,inhibition,Homo sapiens,6%
same,inhibition,[2],14%
same,inhibition,[3],94%
same,inhibition,[4],2%
same,inhibition,[5],18%
same,Activity,[6],Non-Toxic
same,Tmax,[7],2 h
same,inhibition,[8],47%
same,inhibition,[9],0%
same,Activity,T47D,Active
same,inhibition,[10],30%
same,inhibition,[11],0%
same,inhibition,[12],45%
same,inhibition,[13],53%
same,AUC(0-inf),[14],6000 ng·h/mL
same,inhibition,[15],16%
same,inhibition,[16],0%
same,inhibition,[17],12%
same,inhibition,[18],15%
same,AUC(0-t),[19],6000 ng·h/mL
COc1cc2nccc(Oc3ccc(NC(=O)C4(C(=O)Nc5ccc(F)cc5)CC4)cc3)c2cc1OC [CABOZANTINIB],inhibition,MDA-MB-231,Active
